Legend:
[1] = chymotrypsin-based two-step assay; cited from earlier work
[2] = test system: ^15N-OsIAA11^72−125 (W104-P105 peptide bond); experiment: Nzz-exchange: catalyzed cis-trans exchange of W104-P105; type: biochemical, rice
Method in brief: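 15N-labeled OsIAA11 72–125 substrate (800μM) with 16μM enzyme (LRT2 mutant or homolog) in NMR buffer (50mM KCl, 20mM KPO4, 3mM TCEP, 5mM NaN3, 0.1% protease inhibitor cocktail, pH=6.67). Protein concentrations were set by A280 using theoretical extinction coefficients. Nzz-exchange spectra were processed to give the observed cis-trans exchange rate (kexobs) of the W104-P105 bond with uncertainties.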

Substance	Catalytic activity on W-P substrate [1]	Nzz exchange crosspeaks / activity ([2]; 16μM enzyme, 800μM OsIAA11^72–125)	Nzz-measured kexobs ([2]; 1H-15N Nzz exchange, 16μM enzyme, 800μM OsIAA11^72–125, NMR buffer pH=6.67) [s⁻¹]	Activity relative to WT LRT2 on OsIAA11 ([2]; Nzz, % of WT LRT2 activity) [%]
hCypA W121A: hCypA W121A mutant	negligible catalytic activity	–	–	–
hCypA: human cyclophilin A [reference compound]	–	clear exchange crosspeaks	0.69 ± 0.04	110
